This is an account of results in ChEMBL document CHEMBL1649278, “Characterization of a new metallo-beta-lactamase gene, bla(NDM-1), and a novel erythromycin esterase gene carried on a unique genetic structure in Klebsiella pneumoniae sequence type 14 from India” (2009).

Test [1] deals with Klebsiella pneumoniae. In words: Antibacterial activity against Klebsiella pneumoniae 05-560 by Etest method. The test is classed as functional.
Test [2] has as its system Escherichia coli. In words: Antibacterial activity against Escherichia coli TOP10 by Etest method. The test is classed as functional.
In test [3] the test system is Escherichia coli. In words: Antibacterial activity against Escherichia coli TOP10 harboring beta-lactamase NDM-1 by Etest method. The test is classed as functional. The method in brief: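 Fragments from BamHI, EcoRI or HindIII digests of K. pneumoniae 05-506 DNA were cloned into vector pK18 and electroporated into E. coli TOP10. Transformants were selected on LB agar with X-gal (30 μg/ml), ceftazidime (6 μg/ml) and kanamycin (25 μg/ml). Susceptibility read by Etest.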

In test [4] the test system is Escherichia coli. Description: Antibacterial activity against Escherichia coli J53 by Etest method. The test is classed as functional.
Test [5] deals with Escherichia coli. In words: Antibacterial activity against Escherichia coli J53 harboring beta-lactamase NDM-1 by Etest method. It counts as functional. The method in brief: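 Transconjugant of E. coli J53 recipient, mated with donor on blood agar without selection for 18 h. Selected on MacConkey agar with sodium azide (100 μg/ml) plus ceftazidime (8 μg/ml). Transfer confirmed by indole test and PCR for the MBL gene. Susceptibility read by Etest.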

Test [6] has as its system Escherichia coli. Description: Antibacterial activity against Escherichia coli NF-NDM-1 by Etest method. It counts as functional.
Test [7] concerns Klebsiella pneumoniae. Description: Activity of Klebsiella pneumoniae 05-560 beta-lactamase IMP1 by spectrophotometry.
The test system of test [8] is Klebsiella pneumoniae. In words: Ratio of Kcat to Km for Klebsiella pneumoniae 05-560 beta-lactamase IMP1.

In brackets after ≈: the same amount, converted by molar mass. Some results are limits rather than exact numbers.

On to `C[C@@H](O)[C@H]1C(=O)N2C(C(=O)O)=C(S[C@@H]3CN[C@H](C(=O)Nc4cccc(C(=O)O)c4)C3)[C@H](C)[C@H]12`, for which the MIC was more than 256 µg/mL in test [1]; 0.125 µg/mL (≈ 0.263 µM) in test [2]; 24 µg/mL (≈ 50.5 µM) in test [3]; 0.5 µg/mL (≈ 1.05 µM) in test [4]; more than 32 µg/mL in test [5]; more than 32 µg/mL in test [6].
Regarding `CO/N=C(\C(=O)N[C@@H]1C(=O)N2C(C(=O)[O-])=C(C[N+]3(C)CCCC3)CS[C@H]12)c1csc(N)n1`, the minimal inhibitory concentration (MIC) in test [1] was more than 256 µg/mL; in test [3], 8 µg/mL (≈ 16.6 µM); in test [5], 24 µg/mL (≈ 49.9 µM); in test [6], 24 µg/mL (≈ 49.9 µM). The Michaelis constant (Km) in test [7] stood at 11 µM. The kcat in test [7] was 7 s⁻¹. In test [8], the kcat/Km was found to be 660000 M⁻¹ s⁻¹.
Take `CC1(C)S[C@@H]2[C@H](NC(=O)Cc3ccccc3)C(=O)N2[C@H]1C(=O)O`: in test [7], the Michaelis constant (Km) turned out to be 520 µM and the kcat came to 320 s⁻¹. Moreover, in test [8], the kcat/Km is 620000 M⁻¹ s⁻¹.
For the compound `CC1(C)S[C@@H]2[C@H](NC(=O)[C@H](N)c3ccccc3)C(=O)N2[C@H]1C(=O)O` [AMPICILLIN], the MIC in test [1] was more than 256 µg/mL; in test [2], 12 µg/mL (≈ 34.3 µM); in test [3], more than 256 µg/mL; in test [4], 4 µg/mL (≈ 11.4 µM); in test [5] it was more than 256 µg/mL; in test [6], more than 256 µg/mL. Moreover, the Km in test [7] came to 200 µM. For the same compound, the kcat in test [7] came to 950 s⁻¹. Also, the kcat/Km in test [8] was determined as 4.8e+06 M⁻¹ s⁻¹.
On to `C[C@H]1[C@H](NC(=O)/C(=N\OC(C)(C)C(=O)O)c2csc(N)n2)C(=O)N1S(=O)(=O)O` [AZTREONAM], for which the MIC was more than 256 µg/mL in test [1], 0.25 µg/mL (≈ 0.574 µM) in test [3], 24 µg/mL (≈ 55.1 µM) in test [5] and 24 µg/mL (≈ 55.1 µM) in test [6]. Also, in test [7], the Km was more than 1000 µM. In test [7], the kcat was more than 0.01 s⁻¹. In addition, the kcat/Km in test [8] is less than 100 M⁻¹ s⁻¹.
For the compound `CO/N=C(\C(=O)N[C@@H]1C(=O)N2C(C(=O)O)=C(COC(C)=O)CS[C@H]12)c1csc(N)n1` [CEFOTAXIME], the MIC in test [1] is more than 256 µg/mL; in test [2], 0.125 µg/mL (≈ 0.274 µM); in test [3], more than 256 µg/mL; in test [4] it was 0.064 µg/mL (≈ 0.141 µM); in test [5] it was more than 256 µg/mL; in test [6], more than 256 µg/mL. Moreover, the Michaelis-Menten constant (Km) in test [7] is 4 µM. Moreover, the turnover number (kcat) in test [7] was 1.3 s⁻¹. In test [8], the kcat/Km is 350000 M⁻¹ s⁻¹.
Consider `CO[C@@]1(NC(=O)Cc2cccs2)C(=O)N2C(C(=O)O)=C(COC(N)=O)CS[C@@H]21` [CEFOXITIN], for which the MIC in test [1] is more than 256 µg/mL; in test [2], 4 µg/mL (≈ 9.36 µM); in test [3], more than 256 µg/mL; in test [4], 2 µg/mL (≈ 4.68 µM); in test [5], more than 256 µg/mL; in test [6], more than 256 µg/mL. Moreover, the specificity constant (kcat/Km) in test [8] is 2e+06 M⁻¹ s⁻¹.
As to `CC(C)(O/N=C(\C(=O)N[C@@H]1C(=O)N2C(C(=O)[O-])=C(C[n+]3ccccc3)CS[C@H]12)c1csc(N)n1)C(=O)O` [CEFTAZIDIME], the MIC in test [1] is more than 256 µg/mL; in test [2], 1 µg/mL (≈ 1.83 µM); in test [3] it was more than 256 µg/mL; in test [4], 0.125 µg/mL (≈ 0.229 µM); in test [5], more than 256 µg/mL; in test [6] it was more than 256 µg/mL. Moreover, the Km in test [7] came to 44 µM. For the same compound, the kcat in test [7] came out at 8 s⁻¹. In test [8], the specificity constant (kcat/Km) was 180000 M⁻¹ s⁻¹.
